Diaph inh CS: inhibits diaphorase or chemically oxidizes, flagging diaphorase assay artifacts | diaphorase resazurin-to-resorufin fluorescence, NADH, 16 min; bacterial (C. kluyveri) enzyme, not human | inhibition, % at 20 µM | actives 0.69% (n = 190,000);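 active = primary screen inhibition at 20 µM above a set limit, cut at about 50% in these data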;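 note: plate controls were DMSO with full reaction for no effect and wells lacking NADH for full effect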
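Test system: diaphorase enzyme from Clostridium kluyveri; amount: diaphorase at 0.14 U/mL in enzyme working solution; detection: fluorescence of resorufin formed from resazurin, Ex 544/Em 590 nm; times: reaction incubation of 16 min at room temperature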
Diaphorase act: activates diaphorase or chemically reduces, flagging diaphorase assay artifacts; AID 1229; activation factor at 20 µM; Diaphorase/resazurin coupled assay, resorufin fluorescence, 16 min; active compounds read high; 1 = vehicle wells, 0 = NADH-free wells; actives 0.005% (n = 190,000);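 active = diaphorase activity raised at least twofold by the compound at 20 µM; inactive = activation factor below 2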
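Material: purified diaphorase enzyme from Clostridium kluyveri; Also added: 0.114 mM NADH and 0.1 mM resazurin, final amounts; Doses: single compound dose of 20 µM, 1% DMSO final; Times: 16 min enzyme reaction, ambient temperature; Detection: resorufin fluorescence, excitation 544 nm, emission 590 nm; Measure: increased resorufin signal from activators or reducing compounds.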
Fh CTSL1 inh: blocks F. hepatica cathepsin L1 in PFM18AAP counter-screen. recombinant F. hepatica cathepsin L1, Z-Leu-Arg-MCA fluorescence. inhibition, % at 5.96 µM. actives 0.49% (n = 300,000). AID 1906;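 active = inhibition above the mean of all tested compounds plus 3 SD, set per screening campaign, cut at about 17% in these data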;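 note: 0% = plate median of test compound wells and 100% = 1 µM Z-Phe-Ala-diazomethylketone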
ATG4B inhibitor: inhibitors of human ATG4B cysteine protease; Q9Y4P1; ATG4B cleavage of LC3-PLA2, NBD-HPC fluorescence, 1 h; inhibition, % at 8.33 µM; actives 0.51% (n = 340,000); in the data active = inhibition above about 40%
Target sequence (Q9Y4P1 whole entry, looked up): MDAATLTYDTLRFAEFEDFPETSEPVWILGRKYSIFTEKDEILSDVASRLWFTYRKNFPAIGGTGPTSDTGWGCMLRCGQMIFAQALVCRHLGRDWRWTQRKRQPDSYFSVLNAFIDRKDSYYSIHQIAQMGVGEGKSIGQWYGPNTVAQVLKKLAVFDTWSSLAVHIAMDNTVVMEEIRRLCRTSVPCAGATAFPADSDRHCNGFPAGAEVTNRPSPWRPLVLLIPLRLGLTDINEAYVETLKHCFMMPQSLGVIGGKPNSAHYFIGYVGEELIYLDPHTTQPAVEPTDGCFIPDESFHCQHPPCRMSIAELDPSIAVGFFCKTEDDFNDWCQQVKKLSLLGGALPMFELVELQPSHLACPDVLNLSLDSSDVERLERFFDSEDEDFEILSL
HKDC1 inhibitor: blocks human hexokinase HKDC1 activity; actives 0.16% (n = 340,000); Q2TB90; inhibition, % at 20 µM; AID 493160; recombinant HKDC1, G6PDH/diaphorase resazurin coupled fluorescence;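 active = inhibition above about 35% when tested at 20 µM, limit read from the data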;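 note: plate controls were DMSO wells with enzyme for no effect and DMSO wells lacking enzyme for full effect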
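Test system: HK5 enzyme. Quantity: 5 µg/mL HK5 final. Reagent: glucose and ATP substrates. Schedule: 90 min reaction incubation at room temperature, dark. Technique: resazurin-to-resorufin fluorescence via G6PDH and diaphorase coupling, 525/613 nm. Control set: DMSO wells with and without enzyme mix.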
Active calls of the source: *; / = no result shown. Hits are enriched below; roughly 1.4% of the tested compounds scored in any of these assays.

SMILES	Diaph inh CS	Diaphorase act	Fh CTSL1 inh	ATG4B inhibitor	HKDC1 inhibitor
COc1ccccc1CN(C)C(=O)c1cccc(S(=O)(=O)N2CCCc3ccccc32)c1	/	/	/	-5	-3
CNC(=O)CNC(=O)Nc1ccc(Cl)c(Cl)c1	67*	0.3	3	-6	-3
C/C(CC(=O)Nc1ccc(Cl)c(Cl)c1)=N\NC(N)=S	5	1	30*	-5	-9
COc1cc(OC)cc(C(=O)N(CCCN2C(=O)c3cccc4cccc(c34)C2=O)c2cccc(OC)c2)c1	53*	0.5	-1	-10	12
CC(=O)OC1c2ccccc2C(=O)N1Cc1ccccc1 (stereo not given)	-4	1	20*	2	-8
COCC(C)N1C(=O)Cc2c1nc(N)c1c(N)nc(N3CCN(c4ccccc4F)CC3)c(C#N)c21 (stereo not given)	60*	0.4	5	11	10
COC(=O)c1c(NC(=O)c2cccc(S(=O)(=O)N3CCN(C)CC3)c2)sc(C)c1C	/	/	-2	-19	4
Cc1cc(O)ccc1Nc1nc2ccccc2nc1Nc1ccc(O)cc1C	59*	0.4	-3	2	31
O=S(=O)(c1ccc(Br)cc1Cl)N1CCN(CCO)CC1	9	0.9	-5	9	8
O=C(CCSc1ccccn1)c1ccccc1	3	1	19*	-7	-3
CC1=CC(C)(C)N2C(=O)C(=Nc3ccc(O)cc3)c3cccc1c32	/	/	44*	15	20
O=C1Nc2ccc(Cl)cc2/C1=C/C1CC=CCC1 (stereo not given)	28	0.7	47*	-6	18
CC(=O)c1c(C)[nH]c(C(=O)COC(=O)c2c(-c3ccccc3)noc2C)c1C	/	/	/	-6	-2
COC(CN(C(=O)CCl)C(C(=O)NC1CCCCC1)c1ccc(C)cc1)OC (stereo not given)	13	0.9	78*	3	-8
O=[N+]([O-])c1ccc(Sc2cccc3cccnc23)c2cccnc12	59*	0.4	11	-9	7
COC(=O)CN(C#N)c1nc(NCc2ccccc2)nc(OC)n1	/	/	/	0	6
O=[N+]([O-])c1c(NCCCO)cc(Sc2nc3ccccc3s2)c2nonc12	71*	0.3	8	-3	11
CC(C)CCNC(=O)NC(=O)COC(=O)CNC(=O)C1CCCCC1	-17	1.2	26*	-10	-8
O=C(CNC(=O)c1ccco1)OCN1C(=O)c2ccccc2C1=O	6	0.9	28*	-2	-4
O=C(Nc1ccncc1)c1cccc(S(=O)(=O)N2CCc3ccccc32)c1	/	/	17*	-10	4
O=C(O)c1cc(-c2ccc(/C=C3/SC(=S)N(Cc4ccccc4)C3=O)o2)ccc1Cl	52*	0.5	/	16	6
CCCC(=O)OCCNc1cc(Sc2nccn2C)c2nonc2c1[N+](=O)[O-]	22	0.8	-1	-1	7
COCc1nnc(NC(=O)CS(=O)(=O)c2ccc(C)cc2)s1	/	/	5	10	-4
COc1ccc(Cc2nnc(SCC(=O)N3CCN(c4ccccc4)CC3)o2)cc1	18	0.8	-7	-1	16
O=C(O)c1c2c(nc3ccccc13)/C(=C/c1ccc(O)cc1)CC2	69*	0.3	-3	6	4
SMILES	Diaph inh CS	Diaphorase act	Fh CTSL1 inh	ATG4B inhibitor	HKDC1 inhibitor
COc1ccc(-c2csc(N(Cc3ccco3)C(=O)c3cccs3)n2)cc1	/	/	4	9	-18
CCNc1nc(SC)nc(N(C#N)CC(=O)OC)n1	9	0.9	62*	4	-3
O=C(Cc1ccccc1)Nc1ccccc1C(=O)NCC1CCCO1 (stereo not given)	/	/	-1	9	-5
O=C(NN1C(=O)/C(=C/C=C/c2ccco2)SC1=S)c1ccccc1O	/	/	3	70*	19
CN(CC(=O)NC1CCN(Cc2ccccc2)CC1)S(=O)(=O)c1ccc2c(c1)c(=O)n(C)c(=O)n2C	17	0.8	1	-3	-4
COc1ccc(-c2cn(CCC(=O)O)c(C)n2)cc1	/	/	-2	6	-7
O=C(OCC(=O)N1CCc2ccccc21)c1c2c(nc3ccccc13)CCCC2	16	0.8	2	-21	-7
CC(C)CC(NS(=O)(=O)c1ccc2c(c1)oc(=O)n2C)C(=O)N1CC=C(c2ccccc2)CC1 (stereo not given)	30	0.7	77*	-7	10
Cc1ccc(/C=C/C(O)=C2/C(=O)N(C)C3(C)CC2c2ccccc2O3)cc1 (stereo not given)	16	0.8	-4	26	5
NC(=O)c1cc([N+](=O)[O-])c(Cl)cc1NCc1ccccn1	/	/	2	7	0
CC(Sc1ccc2c(c1)OCCO2)C(=O)Nc1ncc(Cl)cc1Cl (stereo not given)	64*	0.4	4	6	29
CN1C(=O)/C(=C\C=C2/CCCN2C)N(C)C1=S	52*	0.5	7	16	0
COc1ccc(CCNC(=O)CSc2nc3[nH]ncc3c(=O)n2-c2ccc(Cl)cc2Cl)cc1OC	73*	0.3	3	-8	26
COc1ccc(NC(=O)C2C3C=CC4(O3)C2C(=O)N(CCN2CCCCC2)C4C(=O)NC2CCCC(C)C2C)cc1 (stereo not given)	/	/	20*	-3	-1
COc1cc(C(=O)O/N=C2/C=CC(=O)C(C)=C2C)cc(OC)c1OC	33	0.7	/	-10	7
N#CCCn1cc(/C=N/NC(N)=S)c(-c2ccc(-c3ccccc3)cc2)n1	34	0.7	29*	-12	-1
CCC1CCC(C(=O)NC(C(=O)NCCN2CCOCC2)C(C)C)CC1 (stereo not given)	/	/	30*	-10	-2
CCC(C)(C)n1nnnc1C(c1cc2ccc(OC)cc2[nH]c1=O)N1CCc2ccccc2C1 (stereo not given)	47	0.5	0	4	11
C/C(=N/NC(N)=S)c1cc2ccc(O)cc2oc1=O	/	/	20*	-8	5
O=C(O)c1cc(-c2ccccc2)on1	2	1	-3	7	-5
O=C(O)c1cc(-n2[nH]c(=O)c3ccccc3c2=O)ccc1Cl	/	/	-4	-1	-2
CC(C)C(=O)NC(c1ccco1)c1ccc2cccnc2c1O (stereo not given)	55*	0.5	-1	-5	-17
Cc1ccc(NC(=S)N2CCN(S(=O)(=O)c3ccc(F)cc3)CC2)cc1	/	/	/	6	-2
Cc1cc(C)n(C(=O)/C(C#N)=N/Nc2cc(Cl)cc(Cl)c2)n1	12	0.9	20*	4	5
CN1CCN(C2CCN(c3ccc(Nc4nnc(Cl)c(Nc5ccccc5S(C)(=O)=O)n4)c(OC(CF)CF)c3)CC2)CC1	/	/	/	-4	0
CCCCC(OC(=O)CN1C(=O)COc2ccccc21)C(=O)NC1CCCCC1 (stereo not given)	/	/	-5	0	-6
CCOC(=O)c1c(C)[nH]c(C(=O)COC(=O)CNC(=O)C2CCCCC2)c1C	10	0.9	27*	-3	-4
CC(C)NC[C@@H](O)c1ccc(O)c(O)c1	62*	0.4	-7	-2	5
COc1cc(C(=O)ON=C2C3CC4CC(C3)CC2C4)cc(OC)c1OC	/	/	36*	-3	3
O=C(c1ccccc1NS(=O)(=O)c1cccc([N+](=O)[O-])c1)N1CCCC1	/	/	-1	-2	1

Screening results deposited in PubChem BioAssay by several laboratories.
